Active and inactive are the calls of the source. No cut-off for these calls is given here. Starred links: 1 amine or outer side, 2 acyl side, 3 side chain; linkers in the order of their positions; H or OH if unused. Non-standard residues stand in square brackets, D forms with d. Residues, ends and D or L forms follow the SMILES beside them. X1 = N=C(N)N(O)CCC[C@H](N[*:1])C(=O)[*:2]
What was measured:
[1] = system: B16-F10; test: Cytotoxicity against mouse B16F10 cells at 30 uM after 24 hrs by EZ-cytox dye based assay; format: cell-based; details: b16-f10, 24 h
Procedure, shortened: (§1)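 Cells were seeded at 5.0 × 10^4 per well and grown 24 h, then exposed to compound for 24 h and washed with PBS. They were incubated 2 h in DMEM with EZ-Cytox reagent, and viability was read as water-soluble formazan optical density at 450 nm.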

[2] = system: 4T1; test: Cytotoxicity against mouse 4T1 cells at 30 uM after 24 hrs by EZ-cytox dye based assay; format: cell-based; details: 4t1, 24 h; procedure, shortened: as §1
[3] = system: B16-F0; test: Cytotoxicity against mouse B16F0 cells at 30 uM after 24 hrs by EZ-cytox dye based assay; format: cell-based; details: b16-f0, 24 h; procedure, shortened: as §1
[4] = system: HeLa; test: Cytotoxicity against human HeLa cells at 30 uM after 24 hrs by EZ-cytox dye based assay; format: cell-based; procedure, shortened: as §1
[5] = system: B16-F10; test: Antimelanogenic activity in mouse B16F10 cells assessed as inhibition of alpha-MSH-stimulated melanin synthesis up to 10 uM measured after 24 hrs; format: functional, cell-based
Procedure, shortened: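 B16F10 cells (3.5 × 10^4 per well) were grown 24 h in phenol red-free complete DMEM at 37 °C, 5% CO2. They were then given α-MSH (200 nM) with compound at 0–10 μM for 24 h. Cells were PBS-washed, trypsin-EDTA detached and centrifuged. Melanin was read as absorbance at 405 nm; mean ± SD, n = 3.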

[6] = system: B16-F10; test: Antimelanogenic activity in mouse B16F10 cells assessed as inhibition of alpha-MSH-stimulated melanin synthesis by measuring reduction in TRP2 expression up to 10 uM measured after 24 hrs by Western blot analysis; format: functional, cell-based
Procedure, shortened: (§2)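 B16F10 cells at 1.0 × 10^5 cells/mL were preincubated 24 h, then exposed to α-MSH (100 nM) plus 5, 7.5 or 10 μM compound for 24 h. Cells were lysed in M-per buffer. Whole-cell protein was run on SDS-PAGE and blotted to nitrocellulose, probed with anti-TRP-1 or anti-TRP-2 antibodies, and detected by chemiluminescence on film.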

[7] = system: B16-F10; test: Antimelanogenic activity in mouse B16F10 cells assessed as inhibition of alpha-MSH-stimulated melanin synthesis by measuring reduction in TRP1 expression up to 10 uM measured after 24 hrs by Western blot analysis; format: functional, cell-based; procedure, shortened: as §2

Row | SMILES | Activity [1] | Activity [2] | Activity [3] | Activity [4] | inhibition [5] | inhibition [6] | inhibition [7]
1 | CC(C)C[C@@H]1NC(=O)[C@@H](CC(C)C)NC(=O)[C@H](CCCN(O)C(=N)N)NC(=O)[C@H](Cc2c[nH]c3ccccc23)NC(=O)[C@@H](C(C)C)NC1=O (cyclo(L[dV]W[X1][dL])) | Non-Toxic | Non-Toxic | Non-Toxic | Non-Toxic |  |  | 
2 | CC(C)C[C@H]1NC(=O)[C@H](CCCN(O)C(=N)N)NC(=O)[C@H](Cc2c[nH]c3ccccc23)NC(=O)[C@@H](C(C)C)NC(=O)[C@H](C(C)C)NC1=O | Non-Toxic | Non-Toxic | Non-Toxic | Non-Toxic | Active | Active | Active

Reference: ChEMBL document CHEMBL4251677, “Pentaminomycins A and B, Hydroxyarginine-Containing Cyclic Pentapeptides from Streptomyces sp. RK88-1441” (J Nat Prod, 2018)
